By half-life is commonly meant how long it takes for the measured level to halve. As usually defined, the Km is the substrate concentration at which the rate is half of its maximum.

Molecules are shown by their SMILES. “Also recorded” adds a separate entry of the source.

The conditions of data set [1]: 30 °C and pH 7.0; cited from earlier work.
The nature of data set [2]: Stability of 3ketoLG in buffer. In kind it is physicochemical. The settings on record: for k: 10 mM 3ketoLG; for Ea: linear regression of the Arrhenius equation. The method, boiled down:
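Ketosugar is incubated at 30–70 °C in 50 mM sodium phosphate or 50 mM sodium acetate (pH 4.0, 5.0) buffers. At each time point, aliquots are diluted 1:20 into 1 mM acetic acid and quantified by HPLC. k comes from a single-exponential fit of the time course, and t1/2 = ln2/k. Ea at each pH comes from linear Arrhenius regression.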

Data set [3] in a line: Stability of 3ketoLG in acid. In kind it is physicochemical. The settings on record: 100 °C, 1 h. Summed up:
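Test ketosugar at 10 mM is dissolved in HCl (1, 10 or 100 mM) and held at 100 °C for 1 h. After cooling, samples are diluted 1:20 in water. Remaining ketosugar is quantified by HPLC (50 µL injection) on a KS-801 column with water eluent and charged-aerosol detection.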

Data set [4] is described as follows: Heat treatment of 3ketoLG and 3ketoMeβGlc in sodium phosphate buffer, HPLC. The format is physicochemical. The settings on record: sodium phosphate buffer 50 mM, pH 8.0, 60 min at 60 °C. Summed up: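 Samples are analysed by HPLC on a Shodex SUGAR KS-801 column (8.0 × 300 mm). Water is the eluent at 1 mL/min and 60 °C, with corona charged-aerosol detection. Chromatograms taken before and after heat treatment are compared.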

Data set [5] is described as follows: Solubility in aqueous solution. In kind it is physicochemical. The settings on record: aqueous solution / reaction mixture.
The target of data set [6] is pyranose oxidase (P2O) (Trametes versicolor, UniProt P79076). The experiment in a line: Measurement of P2O activity. The settings on record: for Km: P2O, LG: linear S–V relationship between 4 and 40 mM. In kind it is biochemical, Coriolus sp.
[7] abbreviates: substrate 10 mM, 30 °C, MOPS-Na buffer 25 mM, pH 7.5.

Turning to `O=C1CO[C@H](CO)[C@@H](O[C@@H]2O[C@H](CO)[C@@H](O)[C@H](O)[C@H]2O)[C@@H]1O` [1,5-anhydro-4-O-β-D-glucopyranosyl-D-fructose], the half-life in data set [1] is reported as 17 h.
Consider `O=C1[C@@H](O)[C@@H]2OC[C@@H](O2)[C@H]1O` [3ketoLG, 1,6-anhydro-β-D-ribo-hexopyranos-3-ulose], for which the k came to 0.062 ± 0.002 h⁻¹ in data set [2] (pH 4.0, 70 °C, sodium acetate buffer 50 mM); 0.20 ± 0.01 h⁻¹ in data set [2] (pH 5.0, 70 °C, sodium acetate buffer 50 mM); 0.028 ± 0.003 h⁻¹ in data set [2] (pH 6.0, 40 °C, sodium phosphate buffer 50 mM); 0.085 ± 0.005 h⁻¹ in data set [2] (pH 6.0, 50 °C, sodium phosphate buffer 50 mM); 0.32 ± 0.04 h⁻¹ in data set [2] (pH 6.0, 60 °C, sodium phosphate buffer 50 mM); 1.0 ± 0.1 h⁻¹ in data set [2] (pH 6.0, 70 °C, sodium phosphate buffer 50 mM). Further, the k came to 0.043 ± 0.003 h⁻¹ in data set [2] (pH 7.0, 30 °C, sodium phosphate buffer 50 mM); 0.13 ± 0.01 h⁻¹ in data set [2] (pH 7.0, 40 °C, sodium phosphate buffer 50 mM); 0.33 ± 0.02 h⁻¹ in data set [2] (pH 7.0, 50 °C, sodium phosphate buffer 50 mM); 1.7 ± 0.1 h⁻¹ in data set [2] (pH 7.0, 60 °C, sodium phosphate buffer 50 mM); 4.4 ± 0.1 h⁻¹ in data set [2] (pH 7.0, 70 °C, sodium phosphate buffer 50 mM); 0.083 ± 0.005 h⁻¹ in data set [2] (pH 8.0, 30 °C, sodium phosphate buffer 50 mM). In addition, the k was found to be 0.21 ± 0.02 h⁻¹ in data set [2] (pH 8.0, 40 °C, sodium phosphate buffer 50 mM); 0.57 ± 0.03 h⁻¹ in data set [2] (pH 8.0, 50 °C, sodium phosphate buffer 50 mM); 3.0 ± 0.1 h⁻¹ in data set [2] (pH 8.0, 60 °C, sodium phosphate buffer 50 mM); 9.1 ± 0.4 h⁻¹ in data set [2] (pH 8.0, 70 °C, sodium phosphate buffer 50 mM). Besides, the figures for the Ea in data set [2] (pH 6.0), in data set [2] (pH 7.0) and in data set [2] (pH 8.0) were 26.1 kcal/mol, 24.4 kcal/mol and 24.9 kcal/mol, respectively. Moreover, the “Decrease of 3ketoLG” value in data set [3] (1 mM HCl) is “No significant decrease”. The 3ketoLG remained in data set [3] (100 mM HCl) is on record as above 90%. Further, the “Change on heat treatment (HPLC)” value in data set [4] is “significantly decreased”. Moreover, the Solubility result in data set [5] is “poor solubility; also recorded: low solubility”.
With `OC[C@H]1OC(O)[C@H](O)[C@@H](O)[C@@H]1O` (stereo partly drawn) [D-glucose], in data set [6], the Km is 1000 µM. The “Specific activity of P2O” value in data set [6] (setting [7]) is on record as 5.1 U/mg-solid. In addition, in data set [6] (substrate 10 mM, 30 °C, MOPS-Na buffer 25 mM, pH 7.5, D-glucose = 100 %), the “Specific activity of P2O relative to D-glucose” value amounted to 100%.
For the molecule `O[C@@H]1[C@@H](O)[C@@H]2OC[C@@H](O2)[C@H]1O` [LG, 1,6-anhydro-β-D-glucopyranose], the Michaelis constant (Km) in data set [6] was above 40000 µM. Besides, in data set [6] (setting [7]), the “Specific activity of P2O” value is 0.018 U/mg-solid.
Regarding `O=C[C@H](O)[C@@H](O)[C@H](O[C@@H]1O[C@H](CO)[C@@H](O)[C@H](O)[C@H]1O)[C@H](O)CO` [cellobiose], in data set [6], the “Oxidation by P2O” value is “did not oxidize”.
The same measure, in the same setting: the value for `COC1OC(CO)C(O)C(O)C1O` [methyl-α-D-glucopyrnaoside] was “did not oxidize”.

The record behind these values is PMC8056934 (Journal of Applied Glycoscience, 2017).
